Measurements: publication PMC11224971 (The Oncologist, 2024)

Assays:
Type in all cases: in vivo, human
[1] = Pediatric MATCH arm H: safety and tolerability
[2] = Steady-state pharmacokinetics in plasma, cycle 1 day 8
How it was run: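 Plasma was sampled at steady state on cycle 1, day 8, after oral 135 mg/m²/dose BID. AUCSS was calculated by linear trapezoidal approximation through the day-8 24-hour dosing interval. The 24 h concentration was assumed equal to the predose concentration. CLSS was calculated as dose/AUCSS. Cmax, Tmax and t½ were also reported.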

[3] = tested on: relapsed or refractory advanced solid tumors harboring deleterious genetic alterations in the DDR pathway; assay: NCI-COG Pediatric MATCH phase II subprotocol; settings: 135 mg/m^2/dose BID oral
How it was run: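 Relapsed/refractory pediatric solid tumors (incl. CNS, non-Hodgkin lymphoma, histiocytosis) assigned by centralized tumor sequencing showing a deleterious BRCA1/2, RAD51C/D or ATM alteration, without germline subtraction or LOH analysis. Oral tablets 135 mg/m²/dose (max 225 mg/dose) twice daily, given continuously in 28-day cycles. Primary endpoint was objective response.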

O=C(c1cc(Cc2n[nH]c(=O)c3ccccc23)ccc1F)N1CCN(C(=O)C2CC2)CC1 [Olaparib]
Dose-limiting toxicities ([1]; 2 patients evaluable for DLT, cycle 1, 135 mg/m^2/dose BID): no dose-limiting toxicities
Hematologic toxicity (overall) ([1]; 6 patients evaluable for toxicity, 135 mg/m^2/dose BID): Minimal hematologic toxicity
Patients with grade 1/2 anemia ([1]; number of patients, 6 evaluable for toxicity): 3
Allergic reaction leading to removal from study ([1]; one patient (biallelic tumor loss of ATM), first dose, recurring upon rechallenge): acute allergic reaction (hives)
Clearance at steady state, mean ± SD ([2]; dose/AUCSS, dose level 1, 135 mg/m^2 BID oral tablet, n = 3): 4.1 ± 3.6 L/h/m^2
AUC(0-t) ([2]; human, plasma, po, 135 mg/m2): 48.8 ± 27.8 µg·h/mL
Cmax ([2]; human, plasma, po, 135 mg/m2): 7.5 ± 2.7 µg/mL
Tmax ([2]; human, plasma, po, 135 mg/m2): 1 to 4 h
half-life ([2]; human, plasma, po, 135 mg/m2): 5.6 ± 4.6 h
Objective response (complete + partial response) ([3]; 6 patients enrolled): no responses
Median duration assessments, OS ([3]; 6 patients, 95% CI: 0.8-NA): 2.5 months (95% CI: 0.8-NA)
Median duration assessments, PFS ([3]; Kaplan-Meier, 6 patients, 95% CI: 0.4-NA): 1.5 months (95% CI: 0.4-NA)
Response assessment, PD (number of patients, %) ([3]; RECIST 1.1, 6 patients evaluated for efficacy): 3 (50%)
